# Test results published in BindingDB's records for doi:10.1016/j.ejmech.2011.10.030 (Helwan University, 2011).
# Target: Beta-lactamase (Pseudomonas aeruginosa, UniProt Q79MP6)
# Test: Competitive inhibition of Pseudomonas aeruginosa metallo-beta-lactamase IMP-1 expressed in Escherichia coli BL21(DE3) using CENTA as substrate by spectrophotometric analysis
# Summary of the method: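 IMP-1 lacking the first 21 signal-peptide residues, recombinantly expressed and purified, at 2 nM final. Buffer was 50 mM HEPES, 0.1 M NaCl, 100 µM ZnCl2, pH 7.0, with BSA at 20 µg/mL final. CENTA was varied from 5 to 70 µM final at three inhibitor concentrations. […] was read at 405 nm on a plate reader, and data were fitted by non-linear regression.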
# Chain of Beta-lactamase (Q79MP6 whole entry): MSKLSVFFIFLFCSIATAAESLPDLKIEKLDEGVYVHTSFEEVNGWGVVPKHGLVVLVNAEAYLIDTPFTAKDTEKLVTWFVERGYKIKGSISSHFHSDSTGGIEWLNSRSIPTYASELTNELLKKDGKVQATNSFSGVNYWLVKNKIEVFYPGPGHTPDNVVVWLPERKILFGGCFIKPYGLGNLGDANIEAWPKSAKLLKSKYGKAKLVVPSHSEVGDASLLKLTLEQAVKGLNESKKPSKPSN
row,Structure (SMILES),Ki
1,Cc1ccc(-n2c(-c3ccccc3)c(-c3ccccc3)c3c(Cl)ncnc32)cc1,19 µM
2,Cc1ccc(-n2cc(-c3ccccc3)c3c(Cl)ncnc32)cc1,33 µM
3,Cc1ccc(-n2c(-c3ccccc3)c(-c3ccccc3)c3c(N/N=C/c4ccccc4)ncnc32)cc1,18 µM
4,COc1ccc(-n2c3c(c(-c4ccccc4)c2-c2ccccc2)C(=C(C#N)C#N)NC=N3)cc1,29 µM

# Stronger by Ki, values ahead:
row,Ki,Structure (SMILES)
1,15 µM,Cc1ccc(-n2c(-c3ccccc3)c(-c3ccccc3)c3c2ncn2c(=S)[nH]nc32)cc1
2,12 µM,COc1ccc(-n2c(-c3ccccc3)c(-c3ccccc3)c3c(Cl)ncnc32)cc1
